In ChEMBL document CHEMBL1926550, “Synthesis and antibacterial activity of naphthyridone derivatives containing mono/difluoro-methyloxime pyrrolidine scaffolds” (2012):
Converted amounts (≈) assume the structure as drawn.

Legend:
Type in all cases: functional
Escherichia coli [1] = assay: Antibacterial activity against Escherichia coli 10-1 after 18 hrs by two fold serial dilution method; conditions: 10-1, 18 h
Outline: (§1)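 Agar two-fold serial dilution in melted Mueller-Hinton agar, final concentrations 128 down to 0.008 μg/mL. Plates inoculated with 10⁴ cfu and incubated at 35 °C for 18 h. MIC taken as the lowest concentration giving no visible growth on the plate.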

Escherichia coli [2] = assay: Antibacterial activity against Escherichia coli 10-2 after 18 hrs by two fold serial dilution method; conditions: 10-2, 18 h; outline: as §1
Escherichia coli [3] = assay: Antibacterial activity against Escherichia coli 10-3 after 18 hrs by two fold serial dilution method; conditions: 10-3, 18 h; outline: as §1
Klebsiella pneumoniae [4] = assay: Antibacterial activity against Klebsiella pneumoniae 09-2 after 18 hrs by two fold serial dilution method; conditions: 09-2, 18 h; outline: as §1
Klebsiella pneumoniae [5] = assay: Antibacterial activity against Klebsiella pneumoniae 10-1 after 18 hrs by two fold serial dilution method; conditions: 10-1, 18 h; outline: as §1
Klebsiella pneumoniae [6] = assay: Antibacterial activity against Klebsiella pneumoniae 10-3 after 18 hrs by two fold serial dilution method; conditions: 10-3, 18 h; outline: as §1
Pseudomonas aeruginosa [7] = assay: Antibacterial activity against Pseudomonas aeruginosa ATCC 27853 after 18 hrs by two fold serial dilution method; conditions: ATCC 27853, 18 h; outline: as §1
Pseudomonas aeruginosa [8] = assay: Antibacterial activity against Pseudomonas aeruginosa 10-1 after 18 hrs by two fold serial dilution method; conditions: 10-1, 18 h; outline: as §1
Pseudomonas aeruginosa [9] = assay: Antibacterial activity against Pseudomonas aeruginosa 10-2 after 18 hrs by two fold serial dilution method; conditions: 10-2, 18 h; outline: as §1
Pseudomonas aeruginosa [10] = assay: Antibacterial activity against Pseudomonas aeruginosa 10-3 after 18 hrs by two fold serial dilution method; conditions: 10-3, 18 h; outline: as §1
Enterococcus faecium [11] = assay: Antibacterial activity against Enterococcus faecium 09-1 after 18 hrs by two fold serial dilution method; conditions: 09-1, 18 h; outline: as §1
Staphylococcus aureus [12] = assay: Antibacterial activity against Staphylococcus aureus ATCC 25923 after 18 hrs by two fold serial dilution method; conditions: ATCC 25923, 18 h; outline: as §1
Staphylococcus aureus [13] = assay: Antibacterial activity against methicillin-resistant Staphylococcus aureus 10-1 after 18 hrs by two fold serial dilution method; conditions: 10-1, 18 h
Outline: (§2)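 Agar two-fold serial dilution in melted Mueller-Hinton agar, 128 to 0.008 μg/mL. Plates inoculated with 10⁴ cfu, incubated 35 °C for 18 h. MIC taken as lowest concentration giving no visible growth on the plate.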

Staphylococcus aureus [14] = assay: Antibacterial activity against methicillin-resistant Staphylococcus aureus 10-2 after 18 hrs by two fold serial dilution method; conditions: 10-2, 18 h; outline: as §2
Staphylococcus aureus [15] = assay: Antibacterial activity against methicillin-resistant Staphylococcus aureus 10-3 after 18 hrs by two fold serial dilution method; conditions: 10-3, 18 h; outline: as §2
Staphylococcus aureus [16] = assay: Antibacterial activity against methicillin-resistant Staphylococcus aureus 10-4 after 18 hrs by two fold serial dilution method; conditions: 10-4, 18 h; outline: as §2
Staphylococcus aureus [17] = assay: Antibacterial activity against methicillin-sensitive Staphylococcus aureus 10-1 after 18 hrs by two fold serial dilution method; conditions: 10-1, 18 h; outline: as §1
Staphylococcus aureus [18] = assay: Antibacterial activity against methicillin-sensitive Staphylococcus aureus 10-2 after 18 hrs by two fold serial dilution method; conditions: 10-2, 18 h; outline: as §1
Staphylococcus aureus [19] = assay: Antibacterial activity against methicillin-sensitive Staphylococcus aureus 10-3 after 18 hrs by two fold serial dilution method; conditions: 10-3, 18 h; outline: as §1
Staphylococcus aureus [20] = assay: Antibacterial activity against methicillin-sensitive Staphylococcus aureus 10-4 after 18 hrs by two fold serial dilution method; conditions: 10-4, 18 h; outline: as §1
Staphylococcus aureus [21] = assay: Antibacterial activity against methicillin-sensitive Staphylococcus aureus 10-5 after 18 hrs by two fold serial dilution method; conditions: 10-5, 18 h; outline: as §1
Staphylococcus aureus [22] = assay: Antibacterial activity against methicillin-sensitive Staphylococcus aureus 10-6 after 18 hrs by two fold serial dilution method; conditions: 10-6, 18 h; outline: as §1
[23] = system: Staphylococcus epidermidis; assay: Antibacterial activity against methicillin-resistant Staphylococcus epidermidis 10-1 after 18 hrs by two fold serial dilution method; conditions: 10-1, 18 h; outline: as §2
[24] = system: Staphylococcus epidermidis; assay: Antibacterial activity against methicillin-resistant Staphylococcus epidermidis 10-2 after 18 hrs by two fold serial dilution method; conditions: 10-2, 18 h; outline: as §2
[25] = system: Staphylococcus epidermidis; assay: Antibacterial activity against methicillin-sensitive Staphylococcus epidermidis 10-1 after 18 hrs by two fold serial dilution method; conditions: 10-1, 18 h; outline: as §1
[26] = system: Staphylococcus epidermidis; assay: Antibacterial activity against methicillin-sensitive Staphylococcus epidermidis 10-2 after 18 hrs by two fold serial dilution method; conditions: 10-2, 18 h; outline: as §1
Streptococcus pneumoniae = assay: Antibacterial activity against Streptococcus pneumoniae 10-1 after 18 hrs by two fold serial dilution method; conditions: 10-1, 18 h; outline: as §1
Enterococcus faecium [27] = assay: Antibacterial activity against Enterococcus faecium 09-2 after 18 hrs by two fold serial dilution method; conditions: 09-2, 18 h; outline: as §1
Enterococcus faecium [28] = assay: Antibacterial activity against Enterococcus faecium 09-3 after 18 hrs by two fold serial dilution method; conditions: 09-3, 18 h; outline: as §1
Enterococcus faecium [29] = assay: Antibacterial activity against Enterococcus faecium 09-4 after 18 hrs by two fold serial dilution method; conditions: 09-4, 18 h; outline: as §1
Enterococcus faecium [30] = assay: Antibacterial activity against Enterococcus faecium 09-5 after 18 hrs by two fold serial dilution method; conditions: 09-5, 18 h; outline: as §1
Enterococcus faecium [31] = assay: Antibacterial activity against Enterococcus faecium 09-6 after 18 hrs by two fold serial dilution method; conditions: 09-6, 18 h; outline: as §1
Enterococcus faecalis [32] = assay: Antibacterial activity against Enterococcus faecalis 09-1 after 18 hrs by two fold serial dilution method; conditions: 09-1, 18 h; outline: as §1
Enterococcus faecalis [33] = assay: Antibacterial activity against Enterococcus faecalis 09-2 after 18 hrs by two fold serial dilution method; conditions: 09-2, 18 h; outline: as §1
Escherichia coli [34] = assay: Antibacterial activity against Escherichia coli ATCC 25922 after 18 hrs by two fold serial dilution method; conditions: ATCC 25922, 18 h; outline: as §1
Escherichia coli [35] = assay: Antibacterial activity against Escherichia coli 09-1 after 18 hrs by two fold serial dilution method; conditions: 09-1, 18 h; outline: as §1
Escherichia coli [36] = assay: Antibacterial activity against Escherichia coli 09-2 after 18 hrs by two fold serial dilution method; conditions: 09-2, 18 h; outline: as §1
Escherichia coli [37] = assay: Antibacterial activity against Escherichia coli 09-3 after 18 hrs by two fold serial dilution method; conditions: 09-3, 18 h; outline: as §1

## CC1(CN)CN(c2ccc3c(=O)c(C(=O)O)cn(C4CC4)c3n2)C/C1=N\OCF (racemic)
Escherichia coli [1]
  MIC: > 128 µg/mL
Escherichia coli [2]
  MIC: 1 µg/mL (≈ 2.48 µM)
Escherichia coli [3]
  MIC: 128 µg/mL (≈ 317 µM)
Klebsiella pneumoniae [4]
  MIC: > 128 µg/mL
Klebsiella pneumoniae [5]
  MIC: 0.25 µg/mL (≈ 0.62 µM)
Klebsiella pneumoniae [6]
  MIC: 2 µg/mL (≈ 4.96 µM)
Pseudomonas aeruginosa [7]
  MIC: 1 µg/mL (≈ 2.48 µM)
Pseudomonas aeruginosa [8]
  MIC: 0.5 µg/mL (≈ 1.24 µM)
Pseudomonas aeruginosa [9]
  MIC: 64 µg/mL (≈ 159 µM)
Pseudomonas aeruginosa [10]
  MIC: 8 µg/mL (≈ 19.8 µM)
Enterococcus faecium [11]
  MIC: 32 µg/mL (≈ 79.3 µM)
Staphylococcus aureus [12]
  MIC: 0.03 µg/mL (≈ 0.0744 µM)
Staphylococcus aureus [13]
  MIC: 128 µg/mL (≈ 317 µM)
Staphylococcus aureus [14]
  MIC: 8 µg/mL (≈ 19.8 µM)
Staphylococcus aureus [15]
  MIC: 128 µg/mL (≈ 317 µM)
Staphylococcus aureus [16]
  MIC: 128 µg/mL (≈ 317 µM)
Staphylococcus aureus [17]
  MIC: 0.5 µg/mL (≈ 1.24 µM)
Staphylococcus aureus [18]
  MIC: 32 µg/mL (≈ 79.3 µM)
Staphylococcus aureus [19]
  MIC: 0.015 µg/mL (≈ 0.0372 µM)
Staphylococcus aureus [20]
  MIC: 0.015 µg/mL (≈ 0.0372 µM)
Staphylococcus aureus [21]
  MIC: 0.03 µg/mL (≈ 0.0744 µM)
Staphylococcus aureus [22]
  MIC: 0.03 µg/mL (≈ 0.0744 µM)
[23]
  MIC: 4 µg/mL (≈ 9.92 µM)
[24]
  MIC: 8 µg/mL (≈ 19.8 µM)
[25]
  MIC: 4 µg/mL (≈ 9.92 µM)
[26]
  MIC: 64 µg/mL (≈ 159 µM)
Streptococcus pneumoniae
  MIC: 0.015 µg/mL (≈ 0.0372 µM)
Enterococcus faecium [27]
  MIC: 32 µg/mL (≈ 79.3 µM)
Enterococcus faecium [28]
  MIC: 2 µg/mL (≈ 4.96 µM)
Enterococcus faecium [29]
  MIC: 0.5 µg/mL (≈ 1.24 µM)
Enterococcus faecium [30]
  MIC: 32 µg/mL (≈ 79.3 µM)
Enterococcus faecium [31]
  MIC: 0.5 µg/mL (≈ 1.24 µM)
Enterococcus faecalis [32]
  MIC: 32 µg/mL (≈ 79.3 µM)
Enterococcus faecalis [33]
  MIC: 0.015 µg/mL (≈ 0.0372 µM)
Escherichia coli [34]
  MIC: 0.015 µg/mL (≈ 0.0372 µM)
Escherichia coli [35]
  MIC: > 128 µg/mL
Escherichia coli [36]
  MIC: > 128 µg/mL
Escherichia coli [37]
  MIC: > 128 µg/mL
